Experimental findings from ChEMBL document CHEMBL1148965, “Cytotoxic and other metabolites of Aspergillus inhabiting the rhizosphere of Sonoran desert plants” (J Nat Prod, 2004) are described below.

The source made the active and inactive calls. The calls are words filed in the database; no cut-off is given here.

Broadly, the IC50 is the concentration that gives 50% inhibition. A lower IC50 goes with inhibition by little substance.

Series [1] has as its system NCI-H460. The series can be described thus: Cytotoxicity against human NCI-H460 cells by MTT assay. Format: functional, cell-based. The method, boiled down: (§1)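 Cells were exposed to DMSO-dissolved samples for 72 h in RPMI-1640 with 10% fetal bovine serum. Viability was read by tetrazolium (MTT) colorimetry. IC50 was taken as the concentration giving 50% inhibition of cell proliferation/survival. WI-38 are normal human primary fibroblasts.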

Series [2] deals with MCF7. Put plainly: Cytotoxicity against human MCF7 cells by MTT assay. Format: functional, cell-based. The gist of the method: as §1
In general terms: Tetrazolium dyes change colour on reduction, which living cells bring about.

The subject of series [3] is SF-268. The series can be described thus: Cytotoxicity against human SF268 cells by MTT assay. In kind it is functional, cell-based. The gist of the method: as §1
Series [4] has as its system MIA PaCa-2. The series can be described thus: Cytotoxicity against human MIAPaCa2 cells by MTT assay. In kind it is functional, cell-based. The gist of the method:
as §1

The nature of series [5]: Cytotoxicity against human WI38 cells by MTT assay. In kind it is cell-based. The following applies: WI-38. The gist of the method: as §1
In series [6] the test system is NCI-H460. Put plainly: Cytotoxicity against human NCI-H460 cells at 10 ug/mL by MTT assay. Format: functional, cell-based.
For series [7], the system named is MCF7. Put plainly: Cytotoxicity against human MCF7 cells at 10 ug/mL by MTT assay. In kind it is functional, cell-based.
Series [8] deals with SF-268. The series can be described thus: Cytotoxicity against human SF268 cells at 10 ug/mL by MTT assay. Format: functional, cell-based.
Series [9] relates to MIA PaCa-2. The series can be described thus: Cytotoxicity against human MIAPaCa2 cells at 10 ug/mL by MTT assay. In kind it is functional, cell-based.
The nature of series [10]: Cytotoxicity against human WI38 cells at 10 ug/mL by MTT assay. In kind it is cell-based. The following applies: wi-38.

On to `C[C@H]1CCC/C=C/C(=O)c2c(O)cc(O)cc2CC(=O)O1` [DEHYDROCURVULARIN], for which the IC50 in the series on NCI-H460 [1] was 1.1 µM; in the series with MCF7 [2] it was 1.3 µM; in the series with SF-268 [3] it was 2.5 µM; with MIA PaCa-2 [4], 1.9 µM; in series [5], 3.6 µM.
Consider `COC1=CC(=O)OC1(O)C(C)C` (stereo not given), for which the result in the series on NCI-H460 [6], with MCF7 [7], with SF-268 [8] and in the series on MIA PaCa-2 [9] was inactive. Moreover, in series [10], the Activity entry is “Non-toxic”.
As for `C=CC(C)(C)[C@]12CC3C(=O)Nc4ccccc4C(=O)N3[C@H]1N(C(C)=O)c1ccccc12` (stereo not given in full), the outcome with NCI-H460 [6], in the series on MCF7 [7], with SF-268 [8] and with MIA PaCa-2 [9] was inactive. Further, the Activity result in series [10] is “Non-toxic”.
Regarding `C[C@H]1CCCC(O)CC(=O)c2c(O)cc(O)cc2CC(=O)O1` (stereo not given in full), the IC50 worked out at 2.1 µM in the series on NCI-H460 [1]; 2 µM with MCF7 [2]; 4.1 µM with SF-268 [3]; 3.3 µM in the series with MIA PaCa-2 [4]; 11.6 µM in series [5].
On to `COC1=CC(=O)C[C@](C)(O)[C@H]1O` (relative stereo), for which the outcome in the series with NCI-H460 [6], with MCF7 [7], in the series on SF-268 [8] and in the series on MIA PaCa-2 [9] was inactive. Further, in [10], the Activity entry is listed as “Non-toxic”.
For `COC1CCC[C@H](C)OC(=O)Cc2cc(O)cc(O)c2C(=O)C1` (stereo not given in full), the IC50 in the series on NCI-H460 [1] worked out at 0.9 µM; in the series on MCF7 [2], 0.6 µM; in the series with SF-268 [3] it was 0.9 µM; in the series on MIA PaCa-2 [4], 1.2 µM; in series [5], 1.7 µM.
As for `C=CC(C)(C)c1[nH]c2ccccc2c1C1=C(O)C(=O)C(c2c[nH]c3ccccc23)=C(CC=C(C)C)C1=O` [TERREQUINONE A], the IC50 in the series with NCI-H460 [1] amounted to 5.6 µM; with MCF7 [2], 6.8 µM; in the series on SF-268 [3], 13.9 µM; in the series on MIA PaCa-2 [4] it was 5.4 µM.
Consider `C/C=C/C1=CC(=O)[C@](C)(/C=C/C=C/CC)O1`, for which the IC50 in the series with NCI-H460 [1] amounted to 5.5 µM; in the series on MCF7 [2], 11.7 µM; in the series with SF-268 [3] it was 6.8 µM; with MIA PaCa-2 [4], 6.3 µM.
On to `COc1cccc2c1C(=O)c1c(O)c3c(c(O)c1C2=O)C[C@@](O)(C(=O)CO)C[C@@H]3O[C@H]1C[C@H](N)[C@H](O)[C@H](C)O1` [DOXORUBICIN], for which the IC50 came out at 0.01 µM with NCI-H460 [1] and 0.3 µM in series [5].
Turning to `COCC(C)C1(O)OC(=O)C=C1OC` (stereo not given), the result in the series with NCI-H460 [6], with MCF7 [7], in the series with SF-268 [8] and in the series with MIA PaCa-2 [9] was inactive. For the same compound, the Activity entry in series [10] is given as “Non-toxic”.
Regarding `C=C(C)C1(O)OC(=O)C=C1OC` (stereo not given) [PENICILLIC ACID], the IC50 in the series with NCI-H460 [1] is 5.8 µM; with MCF7 [2], 12.8 µM; in the series on SF-268 [3], 20 µM; with MIA PaCa-2 [4], 8 µM; in series [5] it was 57.5 µM.
As to `CC/C=C/C=C/[C@]1(C)OC(CC(C)O)=CC1=O` (stereo not given in full) [TERREFURANONE], the outcome in the series with NCI-H460 [6], in the series on MCF7 [7], in the series with SF-268 [8] and with MIA PaCa-2 [9] was inactive. The Activity entry in [10] is reported as “Non-toxic”.
